# Assay results from ChEMBL document CHEMBL1126312, “Synthesis and evaluation of 3-substituted 17-methylmorphinan analogs as potential anticonvulsant agents” (J Med Chem, 1992).
# Activity calls are given as the source filed them. No cut-off for these calls is given here.
# Legend:
# [1] = molecular target: Glutamate [NMDA] receptor; assay: (§1) Binding affinity against dextromethorpin binding site associated with N-methyl-D-aspartate glutamate receptor from guinea pig mitochondrial pellet P2 determined using [3H]1 as radioligand.; type: protein-complex assay, Cavia porcellus
# Outline: (§2)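 Guinea pig brain crude mitochondrial P2 fraction (11500g pellet, De Robertis-based) was used in Tris-HCl pH 7.4. [3H]dextromethorphan at 5 nM final was incubated with ~0.3 mg tissue for 20 min at 23 °C, with displacer at 10^-9–10^-5 M. Nonspecific binding was defined with 100 µM unlabelled ligand. Samples were filtered on GF/B and counted by scintillation.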
# [2] = molecular target: Glutamate NMDA receptor; assay: Binding affinity against dextromethorpin binding site of N-methyl-D-aspartate glutamate receptor from rat brain using [3H]1
# Outline: (§3)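 Rat brain membranes were the 100000g pellet of the 1000g supernatant, in 50 mM Tris-HCl pH 7.4. [3H]dextromethorphan (5 nM final) was incubated with ~0.3 mg membranes for 20 min at 23 °C, with displacer at 10^-9–10^-5 M. Nonspecific binding was defined with 100 µM unlabelled ligand. Samples were filtered on GF/B in cold Tris/choline chloride/Triton wash and counted by scintillation.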
# [3] = molecular target: Glutamate NMDA receptor; assay: (§4) Binding affinity against PCP binding site associated with N-methyl-D-aspartate glutamate receptor from rat synaptic plasma membrane(SPM) determined using [3H]TCP as radioligand.
# Outline: (§5)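 Crude rat brain synaptic plasma membranes (cerebellum removed, extensively washed) were used in 5 mM Tris-HCl pH 7.4. [3H]TCP at 5 nM final was incubated with ~0.2 mg membranes for 60 min at 23 °C. Nonspecific binding was defined with cold phencyclidine. Samples were filtered on GF/B pre-soaked in 0.5% PEI, washed with 5 mM Tris pH 7.7 and counted.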
# [4] = molecular target: Glutamate [NMDA] receptor; assay: Inhibition of [3H]1 binding to dextromethorpin binding site of guinea pig microsomal pellet P3 N-methyl-D-aspartate glutamate receptor; set-up: species or system Cavia porcellus
# Outline: (§6)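 Guinea pig brain microsomal P3 fraction (100000g, 60 min pellet) was used in Tris-HCl pH 7.4. [3H]dextromethorphan at 5 nM final was incubated with ~0.5 mg tissue for 20 min at 23 °C, with displacer at 10^-9–10^-5 M. Nonspecific binding was defined with 100 µM unlabelled ligand. Samples were filtered on GF/B in cold Tris/choline chloride/Triton buffer and counted.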
# [5] = system: Glutamate NMDA receptor; assay: Binding affinity against glycine binding site of N-methyl-D-aspartate glutamate receptor from rat synaptic plasma membrane(SPM) using [3H]glycine; NA = No effect
# [6] = system: Rattus norvegicus; assay: Anticonvulsant activity in rat supramaximal electroshock (MES) test expressed as % rats protected at a dose of 25-50 mg/kg.; type: functional
# Outline: (§7)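 Rats were given the compound sc in freshly diluted normal saline (DMSO or HCl-assisted dissolution for some compounds) at 1-2 mL/kg. Vehicle-injected controls were run. Rats were tested at 30 min after injection. The read-out is the % of rats protected from convulsion in the MES test at the stated doses, with n = 10 rats.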
# [7] = molecular target: T1, Glutamate NMDA receptor (Rattus norvegicus) (UniProt P35439+Q00959+Q00960+Q00961+Q62645+Q8VHN2+Q9R1M7); assay: as §4; outline: as §5
# [8] = system: Rattus norvegicus; assay: Anticonvulsant activity in rat supramaximal electroshock (MES) test expressed as % rats protected at a dose of 25-100 mg/kg.; type: functional; outline: as §7
# [9] = molecular target: T1, Glutamate NMDA receptor (Rattus norvegicus); assay: Binding affinity against dextromethorpin binding site associated with N-methyl-D-aspartate glutamate receptor from rat brain determined using [3H]1 as radioligand.; conditions: concentration not given here; outline: as §3
# [10] = system: Rattus norvegicus; assay: Anticonvulsant activity in rat supramaximal electroshock (MES) test within a dose range of 15-60 mg/kg.; type: functional
# Outline: (§8)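 The compound was given sc in freshly diluted normal saline at 1-2 mL/kg across the stated dose range, with vehicle-injected controls. MES protection was scored 30 min post-dose, with n = 10 rats. ED50 was derived from the dose-response and reported with 95% confidence limits, in mg/kg and µmol/kg.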
# [11] = system: Rattus norvegicus; assay: Anticonvulsant activity was determined in rat supramaximal electroshock (MES) test within a dose range of 15-60 mg/kg after (sc) administration; type: functional; outline: as §8
# [12] = system: Rattus norvegicus; assay: Anticonvulsant activity in rat supramaximal electroshock (MES) test expressed as % rats protected at a dose of 12.5-50 mg/kg.; type: functional; outline: as §7
# [13] = molecular target: T2, Glutamate [NMDA] receptor (Homo sapiens) (UniProt Q05586+Q12879+Q13224+O15399+O60391+Q14957+Q8TCU5); assay: Binding affinity against dextromethorpin binding site associated with N-methyl-D-aspartate glutamate receptor from guinea pig microsomal pellet P3 determined using [3H]1 as radioligand.; conditions: Cavia porcellus; target entry is the homologue from another species; concentration not given here; outline: as §6
# [14] = molecular target: T2, Glutamate [NMDA] receptor (Homo sapiens); assay: as §1; type: functional; conditions: Cavia porcellus; target entry is the homologue from another species; concentration not given here; outline: as §2
# [15] = molecular target: T1, Glutamate NMDA receptor (Rattus norvegicus); assay: (§9) Binding affinity against glycine binding site associated with N-methyl-D-aspartate glutamate receptor from rat synaptic plasma membrane(SPM) determined using [3H]glycine as radioligand.;NA = No effect
# [16] = system: Rattus norvegicus; assay: Anticonvulsant activity in rat supramaximal electroshock (MES) test expressed as % rats protected at a dose of 2.5-50 mg/kg.; type: functional; outline: as §7
# [17] = molecular target: T1, Glutamate NMDA receptor (Rattus norvegicus); assay: as §4; conditions: concentration not given here
# Outline: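 Rat brain (minus cerebellum) crude synaptic plasma membranes, washed repeatedly in 5 mM Tris-HCl pH 7.4; about 0.2 mg incubated with 5 nM [3H]TCP for 60 min at 23 °C, 0.5 mL final volume. Displacers tested at 10^-9–10^-5 M; cold PCP defines nonspecific binding. Bound ligand collected by filtration on PEI-soaked GF/B filters and counted by scintillation.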
# [18] = molecular target: T2, Glutamate [NMDA] receptor (Homo sapiens); conditions: Cavia porcellus; 10e-5 M
# [19] = molecular target: T2, Glutamate [NMDA] receptor (Homo sapiens); conditions: Cavia porcellus; Plasma; 10e-5 M
# [20] = molecular target: T1, Glutamate NMDA receptor (Rattus norvegicus); conditions: 10e-5 M
# [21] = molecular target: T1, Glutamate NMDA receptor (Rattus norvegicus); assay: Binding affinity against PCP binding site associated with N-methyl-D-aspartate glutamate receptor from rat synaptic plasma membrane(SPM) determined using [3H]TCP as radioligand; conditions: concentration not given here; outline: as §5
# [22] = system: Rattus norvegicus; assay: Anticonvulsant activity in rat supramaximal electroshock (MES) test expressed as % rats protected at a dose of 5-40 mg/kg.; type: functional; outline: as §7
# [23] = system: Rattus norvegicus; assay: Anticonvulsant activity in rat supramaximal electroshock (MES) test within a dose range of 15-60 mg/kg administered subcutaneously; type: functional; conditions: sc; outline: as §8
# [24] = system: Rattus norvegicus; assay: Anticonvulsant activity in rat supramaximal electroshock (MES) test expressed as % rats protected at a dose of 15-60 mg/kg.; type: functional; outline: as §7
# [25] = molecular target: Glutamate [NMDA] receptor; assay: Binding affinity against dextromethorpin binding site associated with N-methyl-D-aspartate glutamate receptor from guinea pig microsomal pellet (P3) using [3H]1 as radioligand.; set-up: species or system Cavia porcellus; outline: as §6
# [26] = molecular target: Glutamate NMDA receptor; assay: Binding affinity against dextromethorpin binding site associated with N-methyl-D-aspartate glutamate receptor from rat brain using [3H]1 as radioligand.; outline: as §3
# [27] = system: Glutamate NMDA receptor; assay: Binding affinity against glycine binding site associated with N-methyl-D-aspartate glutamate receptor from rat synaptic plasma membrane using [3H]glycine as radioligand.
# [28] = system: Rattus norvegicus; assay: Anticonvulsant activity in rat supramaximal electroshock (MES) test expressed as % rats protected at a dose of 50 mg/kg.; type: functional; outline: as §7
# [29] = system: Rattus norvegicus; assay: Anticonvulsant activity in rat supramaximal electroshock (MES) test expressed as % rats protected at a dose of 10 and 25 mg/kg.; type: functional; outline: as §7
# [30] = molecular target: Glutamate [NMDA] receptor; assay: Binding affinity against dextromethorpin binding site associated with N-methyl-D-aspartate glutamate receptor from guinea pig mitochondriall pellet P2 determined using [3H]1 as radioligand.; type: protein-complex assay, Cavia porcellus; outline: as §2
# [31] = system: Glutamate NMDA receptor; assay: as §9
# [32] = system: Rattus norvegicus; assay: Anticonvulsant activity in rat supramaximal electroshock (MES) test expressed as % rats protected at a dose of 2.5-10 mg/kg.; type: functional; outline: as §7
# [33] = system: Rattus norvegicus; assay: Anticonvulsant activity in rat supramaximal electroshock (MES) test expressed as % rats protected at a dose of 40 mg/kg.; type: functional; outline: as §7
# [34] = molecular target: T1, Glutamate NMDA receptor (Rattus norvegicus); assay: Binding affinity against PCP binding site associated with N-methyl-D-aspartate glutamate receptor from rat synaptic plasma membrane(SPM) determined using [3H]TCP as radioligand.;NA = No effect; conditions: concentration not given here; outline: as §5
# [35] = system: Rattus norvegicus; assay: Anticonvulsant activity in rat supramaximal electroshock (MES) test expressed as % rats protected at a dose of 1.25-10 mg/kg.; type: functional; outline: as §7
SMILES,IC50 [1],IC50 [2],IC50 [4],IC50 [5],ED50 [10],further results
CN1CCC23CCCCC2C1Cc1ccc(Cl)cc13 (centres undefined),370 nM,1100 nM,210 nM,Not Active,–,IC50 [3]: 5500 nM; Protection [6]: 10%
CN1CCC23CCCCC2C1Cc1ccccc13 (centres undefined),1700 nM,1300 nM,1000 nM,Not Active,–,inhibition ([7]; concentration not given here): 53%; Protection [8]: 0%
CNc1ccc2c(c1)C13CCCCC1C(C2)N(C)CC3 (centres undefined),480 nM,3600 nM,1300 nM,Not Active,–,inhibition ([7]; concentration not given here): 43%; Protection [8]: 0%
c1ccc(C2(N3CCCCC3)CCCCC2)cc1 [PHENCYCLIDINE],–,–,–,–,–,IC50 [3]: 180 nM
CN1CCC23CCCCC2C1Cc1ccc(N)cc13 (centres undefined),6400 nM,–,4400 nM,Not Active,76 µmol/kg,IC50 [3]: 7800 nM; inhibition [9]: 45%; ED50 [11]: 25 mg/kg; Protection [12]: 100%
CN1CCC23CCCCC2C1Cc1ccc(Oc2nc(-c4ccccc4)nc4ccccc24)cc13 (centres undefined),–,–,–,–,–,inhibition [13]: 50%; inhibition [14]: 25%; inhibition [9]: 19%; inhibition [15]: inactive; Protection [16]: 10%
CN(C)CCCN1c2ccccc2Sc2ccc(Cl)cc21 [CHLORPROMAZINE],1100 nM,1300 nM,600 nM,Not Active,–,inhibition [17]: 25%
C[C@]12N[C@H](Cc3ccccc31)c1ccccc12,–,–,–,–,–,inhibition [18]: 19%; inhibition [19]: 20%; inhibition [20]: 42%
CCCCOc1ccc2c(c1)C13CCCCC1C(C2)N(C)CC3 (centres undefined),160 nM,1500 nM,100 nM,Not Active,–,inhibition [21]: 58%; Protection [22]: 40%
COc1ccc2c(c1)C13CCCCC1C(C2)N(C)CC3 (stereo not drawn) [RACEMETHORPHAN],240 nM,–,490 nM,Not Active,109 µmol/kg,ED50 [23]: 38 mg/kg; Protection [24]: 70%
CN1CCC23CCCCC2C1Cc1ccc(OCc2ccccc2)cc13 (centres undefined),270 nM,–,–,–,–,IC50 [25]: 150 nM; inhibition ([7]; concentration not given here): 39%; IC50 [26]: 3100 nM; IC50 [27]: Not Active; Protection [28]: 30%
CCOc1ccc2c(c1)C13CCCCC1C(C2)N(C)CC3 (centres undefined),90 nM,420 nM,130 nM,Not Active,17.4 µmol/kg,inhibition [21]: 75%; ED50 [23]: 5.6 mg/kg; Protection [29]: 90%
CN1CC[C@]23CCCC[C@H]2[C@H]1Cc1ccc(O)cc13 [LEVORPHANOL],–,7700 nM,2700 nM,–,12 µmol/kg,IC50 [3]: 1200 nM; IC50 [30]: 2500 nM; IC50 [31]: Not Active; ED50 [23]: 5 mg/kg; Protection [32]: 90%
CN1CCC23CCCCC2C1Cc1ccc(N=C=S)cc13 (centres undefined),440 nM,1500 nM,170 nM,Not Active,–,inhibition ([7]; concentration not given here): 60%; Protection [6]: 0%
CN(C)c1ccc2c(c1)C13CCCCC1C(C2)N(C)CC3 (centres undefined),680 nM,4400 nM,1100 nM,Not Active,–,inhibition [7]: 45 µM; Protection [33]: 40%
CC(C)Oc1ccc2c(c1)C13CCCCC1C(C2)N(C)CC3 (centres undefined),150 nM,880 nM,120 nM,Not Active,9.4 µmol/kg,inhibition [34]: 59%; ED50 [23]: 3.9 mg/kg; Protection [35]: 90%
